Like-named read-outs stand apart in the source and are kept apart here.
Experiments:
[1] = Stability in human serum measured by mass spectrometry; format: in vitro ADME; settings: 25% human serum in PBS
How it was run: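 Peptide at 10 μM was incubated in 25% human serum in PBS at 37 °C. Aliquots were taken at 0, 2.5, 5, 10, 20, 40 and 60 min into 0.2% formic acid (1:4) containing an internal standard and held at 4 °C. Peptide abundance relative to the internal standard was measured by mass spectrometry and plotted against incubation time.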

PCNA = PCNA (Homo sapiens, UniProt P12004); test: Isothermal titration calorimetry; format: binding; settings: ITC, pH 7.4, 25 °C, mean ± SEM of n = 3
Sequence of PCNA (P12004 whole entry): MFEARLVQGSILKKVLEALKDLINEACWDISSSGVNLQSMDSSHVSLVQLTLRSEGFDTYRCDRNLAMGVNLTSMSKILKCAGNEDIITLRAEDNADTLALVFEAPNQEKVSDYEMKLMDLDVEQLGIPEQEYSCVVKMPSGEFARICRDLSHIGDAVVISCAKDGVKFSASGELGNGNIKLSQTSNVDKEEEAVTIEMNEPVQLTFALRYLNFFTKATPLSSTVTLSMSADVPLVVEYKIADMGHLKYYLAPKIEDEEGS
How it was run: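 His6-tagged PCNA (HRV 3C site) was IPTG-induced at 37 °C, then purified by Ni-NTA and Superdex 200 SEC. Protein was buffer-exchanged into 20 mM sodium phosphate, 0–500 mM NaCl, 1 mM TCEP, pH 7.4, with peptides dissolved in the same buffer. PCNA was in the cell, peptide in the syringe; 25 °C, 750 rpm stirring. Data were fitted to a one-set-of-sites model; triplicates, SEM.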

[2] = biological target: T1, proliferating cell nuclear antigen (PCNA) (UniProt P12004 1-261); test: ITC
T1 sequence (P12004 whole entry): as above

[3] = biological target: T1, proliferating cell nuclear antigen …; test: ITC; remark: listed apart in the source
[4] = biological target: T1, proliferating cell nuclear antigen …; test: ITC; remark: listed apart in the source
[5] = biological target: T1, proliferating cell nuclear antigen …; test: ITC; remark: listed apart in the source
[6] = biological target: T1, proliferating cell nuclear antigen …; test: ITC; remark: listed apart in the source
[7] = biological target: T1, proliferating cell nuclear antigen …; test: ITC; remark: listed apart in the source

| Molecule | N (binding stoichiometry) (PCNA; 100 mM NaCl) | ΔH (PCNA; 100 mM NaCl) [kJ/mol] | −TΔS (PCNA; 100 mM NaCl) [kJ/mol] | N (binding stoichiometry) (PCNA; 200 mM NaCl) | ΔH (PCNA; 200 mM NaCl) [kJ/mol] | −TΔS (PCNA; 200 mM NaCl) [kJ/mol] | N (binding stoichiometry) (PCNA; 300 mM NaCl) | ΔH (PCNA; 300 mM NaCl) [kJ/mol] | dH [2] [kJ/mol] | stoichiometry N [2] | Kd [3] [µM] | dH [3] [kJ/mol] | stoichiometry N [3] | Kd [2] [µM] | Kd [4] [µM] | dH [4] [kJ/mol] | stoichiometry N [4] | Kd [7] [µM] | dH [7] [kJ/mol] | stoichiometry N [7] | other results |
| --- | --- | --- | --- | --- | --- | --- | --- | --- | --- | --- | --- | --- | --- | --- | --- | --- | --- | --- | --- | --- | --- |
| CSCC[C@H](NC(=O)[C@H](CO)NC(=O)[C@@H](NC(=O)[C@H](CCC(N)=O)NC(=O)[C@H](CCCNC(=N)N)NC(=O)[C@H](CCCNC(=N)N)NC(=O)[C@H](CCCCN)NC(=O)[C@H](CCCNC(=N)N)NC(C)=O)[C@@H](C)O)C(=O)N[C@H](C(=O)N[C@@H](CC(=O)O)C(=O)N[C@@H](Cc1ccccc1)C(=O)N[C@@H](Cc1ccc(O)cc1)C(=O)N[C@@H](Cc1c[nH]cn1)C(=O)N[C@@H](CO)C(=O)N[C@@H](CCCCN)C(=O)N[C@@H](CCCNC(=N)N)C(=O)N[C@@H](CCCNC(=N)N)C(N)=O)[C@@H](C)O [p21_140–156] |  |  |  |  |  |  |  |  |  |  |  |  |  |  |  |  |  |  |  |  | half-life at 10 μM [1]: ~11 min |
| Ac-KRKKQTSMTDFYHSRKK-NH2 [p21SWAP] | 0.95 ± 0.04 | -60.8 ± 0.9 | 20.5 ± 0.9 | 0.79 ± 0.09 | -76 ± 2 | 38 ± 2 | 0.82 ± 0.04 | -72 ± 4 |  |  |  |  |  |  |  |  |  |  |  |  | −TΔS (PCNA; 300 mM NaCl): 36 ± 4 kJ/mol; N (binding stoichiometry) (PCNA; 400 mM NaCl): 0.79 ± 0.01; ΔH (PCNA; 400 mM NaCl): -74 ± 2 kJ/mol; −TΔS (PCNA; 400 mM NaCl): 38 ± 2 kJ/mol |
| Ac-RRRRQTSMTDFYHSRRR-NH2 [p21All–R] | 0.80 ± 0.05 | -87 ± 1 | 45 ± 2 | 0.73 ± 0.01 | -84 ± 3 | 45 ± 3 | 0.68 ± 0.01 | -83.5 ± 0.9 |  |  |  |  |  |  |  |  |  |  |  |  | −TΔS (PCNA; 300 mM NaCl): 46 ± 1 kJ/mol; N (binding stoichiometry) (PCNA; 400 mM NaCl): 0.61 ± 0.02; ΔH (PCNA; 400 mM NaCl): -81 ± 3 kJ/mol; −TΔS (PCNA; 400 mM NaCl): 44 ± 3 kJ/mol |
| Ac-KKKKQTSMTDFYHSKKK-NH2 [p21All–K] | 0.92 ± 0.01 | -68 ± 2 | 28 ± 2 | 0.75 ± 0.02 | -74 ± 4 | 37 ± 4 | 0.71 ± 0.02 | -80 ± 3 |  |  |  |  |  |  |  |  |  |  |  |  | −TΔS (PCNA; 300 mM NaCl): 41 ± 3 kJ/mol; N (binding stoichiometry) (PCNA; 400 mM NaCl): 0.80 ± 0.02; ΔH (PCNA; 400 mM NaCl): -76 ± 3 kJ/mol; −TΔS (PCNA; 400 mM NaCl): 41 ± 4 kJ/mol |
| Ac-QTSMTDFYHS-NH2 [p21_(core) peptide (isolated p21 core motif QTSMTDFYHS)] |  |  |  |  |  |  |  |  | -56 | 0.7 | 34.3 | -88 | 0.71 |  |  |  |  |  |  |  |  |
| Ac-RKRRQTSMTDFYHSKRR-NH2 [p21_(140–156) peptide (wild-type p21 PIP-degron with flanking regions)] |  |  |  |  |  |  |  |  | -75.9 | 0.86 | 0.341 | -89.6 | 0.76 | 0.068 | 0.606 | -93 | 0.8 | 0.182 | -90 | 0.86 | Kd [5]: 0.579 µM; dH [5]: -89 kJ/mol; stoichiometry N [5]: 0.72; Kd [6]: 0.019 µM; dH [6]: -73.9 kJ/mol; stoichiometry N [6]: 0.77 |
| Ac-KKKKQTSMTDFYHSKKK-NH2 [p21_(All–K) peptide] |  |  |  |  |  |  |  |  | -68 | 0.92 | 0.456 | -80 | 0.71 | 0.087 | 0.653 | -76 | 0.8 | 0.347 | -74 | 0.75 |  |
| Ac-KRKKQTSMTDFYHSRKK-NH2 [p21_(SWAP) peptide] |  |  |  |  |  |  |  |  | -60.8 | 0.95 | 0.407 | -72 | 0.82 | 0.087 | 0.547 | -74 | 0.79 | 0.206 | -76 | 0.79 |  |
| Ac-RRRRQTSMTDFYHSRRR-NH2 [p21_(All–R) peptide] |  |  |  |  |  |  |  |  | -87 | 0.8 | 0.273 | -83.5 | 0.68 | 0.045 | 0.398 | -81 | 0.61 | 0.139 | -84 | 0.73 |  |
